A short description of assay [1]: nonspecific flux increase, KCNQ1-free cells – parental CHO cells, counter-screen for KCNQ1 potentiator project (AID 493006;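 active = duplicate-averaged activation above buffer control mean plus 5 SD of those controls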;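 as to activation: fluorescence ratio of max minus min over baseline after K+ and Tl+ depolarization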). The following applies: parental CHO-K1 cells, FluxOR thallium flux, at 10 µM; active compounds read high. The essentials:
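Benchmarks – buffer and R-L3 controls · Assay system – untransfected host CHO-K1 cells with FluxOR thallium dye · Measure – fluorescence change ratio scaled 0% buffer, 100% R-L3 · Technique – kinetic thallium-flux fluorescence · Timing – overnight 37 °C plating, 90 min RT dye, 20 min compound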
On the technique in general: The purpose of a counterscreen is to sort out artefacts and off-target activity.

In assay [2] the target is Potassium voltage-gated channel subfamily KQT member 1 (Homo sapiens) (UniProt P51787). Nature of the assay: enhancement of KCNQ1 channel thallium flux – FluxOR thallium flux, CHO cells, duplicates, confirmation (AID 493007;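 active = potentiation averaged over duplicate wells exceeding buffer-only control mean by more than 3 SD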;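 as to outcome: cells depolarized by a potassium plus thallium sulfate stimulus after compound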). The following applies: KCNQ1 cell line, FluxOR thallium flux fluorescence, at 10 µM; active compounds read high, % of reference activator effect, buffer zero. The essentials: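 Material: CHO cells stably expressing the KCNQ1 potassium channel / Times: dye 90 min then compound 20 min, both at room temperature / Detection: kinetic thallium influx fluorescence with FluxOR dye, 10 s baseline, 110 s post-stimulus / Benchmarks: buffer-only wells as 0% and R-L3 activator as 100% / Replicates: each compound tested in duplicate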
Chain of Potassium voltage-gated channel subfamily KQT member 1 (Homo sapiens) (P51787 whole entry, looked up): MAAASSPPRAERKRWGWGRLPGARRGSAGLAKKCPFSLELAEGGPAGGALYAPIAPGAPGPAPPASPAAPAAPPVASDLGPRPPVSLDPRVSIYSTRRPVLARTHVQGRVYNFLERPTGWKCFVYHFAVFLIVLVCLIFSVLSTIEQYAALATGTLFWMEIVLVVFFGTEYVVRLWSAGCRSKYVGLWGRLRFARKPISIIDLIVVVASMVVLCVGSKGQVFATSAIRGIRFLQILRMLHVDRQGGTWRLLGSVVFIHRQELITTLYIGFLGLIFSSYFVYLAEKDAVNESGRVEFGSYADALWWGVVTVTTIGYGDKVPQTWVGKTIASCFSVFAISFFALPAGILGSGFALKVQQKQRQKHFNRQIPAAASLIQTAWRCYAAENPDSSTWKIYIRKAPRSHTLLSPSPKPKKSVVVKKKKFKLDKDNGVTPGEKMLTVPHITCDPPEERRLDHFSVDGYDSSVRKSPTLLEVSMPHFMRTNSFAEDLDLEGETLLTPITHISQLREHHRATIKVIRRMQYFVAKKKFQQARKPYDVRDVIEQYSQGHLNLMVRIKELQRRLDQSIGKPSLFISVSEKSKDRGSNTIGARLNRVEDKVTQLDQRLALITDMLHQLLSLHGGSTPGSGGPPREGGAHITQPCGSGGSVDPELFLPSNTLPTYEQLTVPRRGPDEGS

Assay [3] has the same target. As to the kind of experiment: KCNQ1 activators by electrophysiology – IonWorks patch clamp, KCNQ1-CHO cells, orthogonal assay for KCNQ1 potentiator project, confirmation (AID 493184). The settings on record: automated patch clamp current, at 10 µM; active compounds read high. The essentials: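 Probe or stimulus: depolarizing pulse to +40 mV from -90 mV; Material: CHO cells carrying KCNQ1; Compound: one dose, 10 µM final; Signal: automated voltage clamp, amphotericin B perforated patch; Read-out basis: percent current increase versus pre-compound level; Buffer or medium: pH 7.4 external bath; Replication: duplicates.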
A general note: The patch-clamp technique gives a direct electrical read-out from membranes.

For assay [4], the target named is T1, Potassium voltage-gated channel subfamily E member 1 (Homo sapiens) + Potassium voltage-gated channel subfamily KQT member 1 (Homo sapiens) (UniProt P15382+P51787). Nature of the assay: KCNQ1-E1 channel activation – thallium flux, CHO-K1 KCNQ1/E1 cells, selectivity assay for KCNQ1 potentiator project, confirmation (AID 493186;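 active = mean duplicate activation above the buffer control mean plus 5 SD of those controls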). The following applies: FluxOR thallium flux, at 10 µM; active compounds read high. The essentials:
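system = KCNQ1/E1-expressing stable CHO-K1 cell line | doses = single compound concentration per well | times = dye 90 min, compound 20 min, room temperature | measured by = FluxOR Tl+ flux fluorescence, kinetic read | evaluation = fluorescence rise relative to baseline, as percent of R-L3 response above buffer | controls = buffer and R-L3 | replicates = duplicate wells per compound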

Assay [5] deals with Potassium voltage-gated channel subfamily KQT member 1 (Homo sapiens) (UniProt P51787). As to the kind of experiment: blockers of human KCNQ1 channel – cell-based, Tl flux, duplicate, confirmation (AID 588353;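 active = primary screen active, with duplicate mean exceeding buffer control mean plus 3 SD of buffer wells, cut at about 28% in these data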;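 also: 0% = buffer control ratio and 100% = XE991 inhibitor control ratio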). The settings on record: KCNQ1 cell line, FluxOR thallium flux fluorescence, at 10 µM, active compounds read high. In a few lines:
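Assay system – KCNQ1 CHO cells · Probe or stimulus – Tl2SO4 plus K2SO4 stimulus, each 12.5 mM in 5x stock · Times – dye loading 90 min, compound 20 min, both room temperature · Signal – kinetic FluxOR thallium-sensitive dye fluorescence, 10 s baseline, 110 s post-stimulus · Measure – percent inhibition of fluorescence change ratio, scaled buffer to XE991 · Repeats – duplicate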

Assay [6] in a line: nonspecific activity in CHO-K1 cells without KCNQ1 – parental CHO cells, Tl flux, counter-screen for KCNQ1 inhibitor project (AID 588366;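 active = mean of duplicate thallium-flux fluorescence ratios in parental host cells more than 5 SD below the buffer control mean, cut at about 0.38 in these data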;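 also: ratio is peak minus minimum fluorescence divided by baseline fluorescence; actives read low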). The settings on record: parental CHO-K1, FluxOR thallium flux fluorescence ratio; at 10 µM; active compounds read low; zero means no signal rise above baseline. In a few lines:
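System: parental CHO-K1 cells lacking KCNQ1 channel expression. Probe or stimulus: depolarizing K2SO4 plus Tl2SO4 stimulus, each 12.5 mM in 5x stock. Times: 90 min dye load, 20 min compound, room temperature. Measured by: real-time thallium-sensitive FluxOR dye fluorescence reading. Read-out: baseline-normalized fluorescence amplitude ratio, averaged over duplicates. Repeats: duplicates.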

The target of assay [7] is Potassium voltage-gated channel subfamily KQT member 1 (Homo sapiens) (UniProt P51787). As to the kind of experiment: block of human KCNQ1 potassium current – cell-based, automated electrophysiology, orthogonal assay, confirmation (AID 624120;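 active = KCNQ1 current drop exceeding 3 SD of negative control wells, seen in both duplicate runs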). The settings on record: KCNQ1-CHO cells, automated patch clamp current; at 10 µM. The essentials:
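Material: CHO cells expressing human KCNQ1 potassium channel; replication: duplicates; probe or stimulus: voltage stimulus of 2,000 ms steps to +40 mV, -80 mV holding; measured by: automated perforated-patch voltage clamp using amphotericin B; medium: pH 7.4 external buffer; dosing: single test compound dose of 10 µM final; read-out: steady-state current change vs pre-compound, percent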

Assay [8] has as its target Potassium voltage-gated channel subfamily KQT member 2 (Rattus norvegicus) (UniProt O88943). As to the kind of experiment: block of rat KCNQ2 potassium channel – cell-based, selectivity assay for KCNQ1 inhibitor project (AID 651746;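 active = mean percent inhibition of the KCNQ2 thallium signal more than 5 SD above the buffer-only control wells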;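 as to inhibition: 0% = buffer control wells and 100% = XE-991 inhibitor control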). The following applies: KCNQ2 cells, FluxOR thallium flux fluorescence, at 10 µM; active compounds read high.
The target in assay [9] is T1, Potassium voltage-gated channel subfamily E member 1 (Homo sapiens) + Potassium voltage-gated channel subfamily KQT member 1 (Homo sapiens). As to the kind of experiment: block of human IKs channel complex – CHO-K1 cells, thallium flux, FluxOR, selectivity assay for KCNQ1 inhibitor project (AID 652147;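 active = mean percent inhibition of duplicate wells above the buffer-only control mean plus 3 SD of those controls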;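 as to inhibition: 0% = buffer only wells and 100% = XE-991 inhibitor control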). The following applies: KCNQ1/KCNE1 cells, FluxOR thallium flux fluorescence, at 10 µM; active compounds read high. The essentials:
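Test system: cells expressing KCNQ1/KCNE1 channels; Probe or stimulus: Tl2SO4 plus K2SO4 stimulus, each 12.5 mM in 5x stock; Times: 20 min compound pre-incubation at room temperature; Technique: kinetic FluxOR thallium-sensitive fluorescence, 1 Hz sampling, 150 s post-stimulus.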

A number with no mark means an inactive call. Some of the results follow. Calls of active or inactive are those of the source.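 The calls were made as follows, unless noted: active = current rise at least 3 SD above the untreated control mean in each of two repeat wells; inactive = the rest.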

We go through 30 compounds from PubChem BioAssay.

By inhibition is commonly meant the change of the read-out against control, counted positive when it falls.

T1 sequence (P51787 whole entry, looked up): as the sequence (P51787 whole entry, looked up) above
Chain of Potassium voltage-gated channel subfamily KQT member 2 (Rattus norvegicus) (O88943 whole entry, looked up): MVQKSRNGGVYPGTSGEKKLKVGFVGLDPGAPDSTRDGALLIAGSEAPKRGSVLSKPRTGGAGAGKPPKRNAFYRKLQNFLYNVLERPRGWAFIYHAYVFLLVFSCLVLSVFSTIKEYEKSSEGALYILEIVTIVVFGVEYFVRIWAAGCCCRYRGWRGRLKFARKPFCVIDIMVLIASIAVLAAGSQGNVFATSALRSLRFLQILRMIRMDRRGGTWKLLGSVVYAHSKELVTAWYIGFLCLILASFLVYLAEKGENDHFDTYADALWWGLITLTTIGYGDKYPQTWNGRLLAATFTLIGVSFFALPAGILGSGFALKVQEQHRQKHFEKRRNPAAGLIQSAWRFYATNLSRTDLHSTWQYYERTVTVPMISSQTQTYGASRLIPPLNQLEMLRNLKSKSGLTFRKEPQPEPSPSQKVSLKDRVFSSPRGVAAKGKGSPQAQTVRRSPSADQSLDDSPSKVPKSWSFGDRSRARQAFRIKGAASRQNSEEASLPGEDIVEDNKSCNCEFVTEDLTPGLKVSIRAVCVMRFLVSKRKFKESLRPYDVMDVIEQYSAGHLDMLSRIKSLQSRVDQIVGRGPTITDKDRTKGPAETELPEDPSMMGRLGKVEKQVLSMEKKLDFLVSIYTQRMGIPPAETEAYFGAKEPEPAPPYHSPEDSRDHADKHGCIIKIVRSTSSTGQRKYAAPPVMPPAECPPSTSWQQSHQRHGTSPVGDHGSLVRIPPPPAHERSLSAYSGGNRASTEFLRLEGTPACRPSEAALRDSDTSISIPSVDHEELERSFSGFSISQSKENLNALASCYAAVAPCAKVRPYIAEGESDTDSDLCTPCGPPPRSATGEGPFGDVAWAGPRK

Consider `CCOc1cc(S(=O)(=O)Nc2ccc(Cl)cn2)ccc1Cl`, for which the outcome in assay [1], in assay [2] and in assay [3] was inactive.
Take `CC1(c2ccc(OC(F)F)cc2)NC(=O)N(CC(=O)Nc2ccccc2)C1=O` (stereo not given): the result in assay [1], in assay [2], in assay [3] and in assay [4] was inactive.
On to `CC(C)(C)c1ccc(CN2N=Nc3ccccc3S2(=O)=O)cc1`, for which the outcome in [1], in assay [2] and in assay [3] was inactive.
Regarding `COc1ccc(OC)c(Nc2cc3ccccc3c(=O)[nH]2)c1`, the outcome in assay [1], in assay [2], in assay [3] and in assay [4] was inactive.
In the case of `Cn1c(=O)c2c(ncn2CC(=O)OCC(=O)Nc2cc(Cl)ccc2Cl)n(C)c1=O`, the outcome in assay [1], in assay [2] and in [3] was inactive.
Turning to `COc1ccc(Cl)cc1NC(=O)C(C)N1CCc2ccccc21` (stereo not given), the inhibition was 114% (active) in [5], 91% (active) in assay [8] and 132% (active) in assay [9]. Besides, in [6], the fluorescence ratio (Tl flux) was 0.428. In assay [7], the outcome was inactive.
As to `O=C(c1nnsc1S(=O)c1ccc(Cl)cc1)N1CCOCC1` (stereo not given), the result in assay [1], in [3] and in assay [4] was inactive. Further, the potentiation in assay [2] was 17.5% (active).
Take `COc1ccc(C2c3ccc4ccccc4c3Oc3ncn(CCCO)c(=N)c32)cc1OC` (stereo not given): the result in [1], in assay [2], in assay [3] and in assay [4] was inactive.
As to `S=c1[nH]nc(-c2ccccc2)n1/N=C/c1ccc(-c2ccccc2Cl)o1`, the outcome in assay [1], in assay [2], in assay [3] and in [4] was inactive.
For `CN(C(=S)NC(=O)c1ccc(F)cc1)C1CCCCC1`, the activation in [1] was 154% (active). Further, the potentiation in [2] is 31.5% (active). The result in assay [3] was inactive.
For `COC(=O)C1CCN(C(=O)Nc2ccc(OC)cc2)CC1` the same measures were 144% (active), 33% (active) and “inactive”.
Take `CCc1ccc(C2c3[nH]c4ccccc4c3CCN2C(=O)CN2CCN(CC)CC2)cc1` (stereo not given): the outcome in assay [1], in assay [2] and in [3] was inactive.
Consider `CCOc1ccc(-n2c(=S)sc3c(=O)n(-c4ccccc4)c(SC)nc32)cc1`, for which the outcome in assay [1], in [2] and in assay [3] was inactive.
On to `O=C(NC(=S)Nc1nc2c(s1)CCCC2)c1ccc(C(=O)c2ccccc2)cc1`, for which the activation in [1] was 138% (active). For the same compound, the potentiation in [2] was 30% (active). Also, the result in assay [3] was inactive.
Take `CC(CNC(=O)COc1ccccc1)OC(=O)Nc1ccc(Cl)c(Cl)c1` (stereo not given): the result in assay [1], in [2] and in assay [3] was inactive.
In the case of `COc1cccc(CN2CCN(Cc3cc4ccccc4[nH]3)CC2CCO)c1` (stereo not given), the result in assay [1], in assay [3] and in assay [4] was inactive. Further, the potentiation in assay [2] was 20% (active).
For `N=C1/C(=C\c2ccc(-c3cccc(Cl)c3)o2)C(=O)N=C2SC=C(c3ccccc3)N12`, the outcome in assay [1] and in assay [3] was inactive. The potentiation in assay [2] was 29% (active).
With `CCOc1ccc(CN2CCN(Cc3c[nH]c4ccccc34)CC2)cc1`, the inhibition in assay [5] is 0% [the number is a placeholder, only the call stands]; in assay [9] it was 40% (active). Further, the fluorescence ratio (Tl flux) in assay [6] is 0.441. Also, in [8], the call was inactive.
`CCOC(=O)N1CCN(C(=O)C2CCN(c3ncnc4c3sc3cccc(F)c34)CC2)CC1`: the values for the inhibition in [5], in assay [8] and in assay [9] were 109% (active), 105% (active) and 90% (active), respectively. Further, the fluorescence ratio (Tl flux) in assay [6] was 0.427. Moreover, the call in [7] was active.
Regarding `Cc1nc(N2CCN(c3ccccn3)CC2)c2c(C)c(C(=O)Nc3ccc(F)cc3)sc2n1`, the figures for the inhibition in [5] and in assay [8] were 146% (active) and 141% (active), respectively. In assay [6], the fluorescence ratio (Tl flux) is 0.324 (active).
In the case of `Cc1nc2ccccc2cc1OCc1ccc(F)cc1`, the inhibition was 126% (active) in assay [5], 99% (active) in [8] and 88.5% (active) in assay [9]. Also, the fluorescence ratio (Tl flux) in [6] is 0.438. Further, the compound was called inactive in assay [7].
For `Cc1oc2c(F)c(F)c(F)c(F)c2c1S(=O)(=O)Nc1cccc(C(F)(F)F)c1`, in assay [5], the inhibition is 0% [the number is a placeholder, only the call stands]. The fluorescence ratio (Tl flux) in [6] was 0.531. The result in assay [8] and in assay [9] was inactive.
Turning to `O=C(CCN1c2ccccc2Sc2ccccc21)Nc1ccccc1`, the inhibition in assay [5] was 164% (active); in [8], 118% (active); in assay [9], 186% (active). Further, the fluorescence ratio (Tl flux) in [6] was 0.384. In addition, in assay [7], the compound was classed as inactive.
Turning to `CCCC(=O)N1CCN(c2nnc(-c3ccc(C)cc3)c3ccccc23)CC1`, the inhibition is 0% [the number is a placeholder, only the call stands] in [5]; 75% (active) in assay [8]; 78% (active) in assay [9]. Further, the fluorescence ratio (Tl flux) in assay [6] was 0.507.
For the compound `COc1ccc(Nc2ncnc3sc(-c4ccccc4)cc23)c(OC)c1`, the inhibition is 82.5% (active) in assay [5], 112% (active) in [8] and 146% (active) in [9]. Moreover, the fluorescence ratio (Tl flux) in assay [6] is 0.403.
In the case of `Cc1cccc(Nc2ccccc2C(=O)NCc2ccco2)c1C`, the inhibition is 134% (active) in assay [5], 101% (active) in [8] and 198% (active) in assay [9]. For the same compound, the fluorescence ratio (Tl flux) in assay [6] was 0.394. Moreover, in [7], the outcome was inactive.
Consider `O=C1CCc2cc(S(=O)(=O)N3CCC(C(=O)NCc4ccccc4Cl)CC3)ccc2N1`, for which the inhibition in assay [5] is 0% [the number is a placeholder, only the call stands]. For the same compound, in assay [6], the fluorescence ratio (Tl flux) is 0.447. Further, the compound was called inactive in [8] and in assay [9].
Consider `O=C(CNCCC1=CCCCC1)Nc1ccccc1N1CCCCCC1`, for which the inhibition was 144% (active) in assay [5], 114% (active) in assay [8] and 175% (active) in assay [9]. In addition, in assay [6], the fluorescence ratio (Tl flux) is 0.402. Besides, in assay [7], the compound was called inactive.
As for `Cc1cc(C)cc(N(CC(=O)N2CC=C(c3ccccc3)CC2)S(=O)(=O)c2c(C)noc2C)c1`, the inhibition in assay [5] was 78% (active); in assay [8] it was 111% (active); in assay [9], 84% (active). For the same compound, the fluorescence ratio (Tl flux) in assay [6] is 0.363 (active).
For `Cc1ccc(-c2noc(CC(c3ccccc3)c3ccccc3)n2)cc1` the same measures were 65.5% (active), 77% (active), 116% (active) and 0.45.
